This is a sample that favours compounds with a hit; in the whole collection about 1.6% have one here.
TPT1 inhibitor = inhibitors of Candida albicans tRNA 2'-phosphotransferase TPT1; recombinant caTPT1, FP RNA substrate dephosphorylation; 0.81% of 300,000 active; inhibition, % at 5 µM;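 active = inhibition above the mean of all tested compounds plus 3 SD, set per screening campaign, cut at about 24% in these data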
Rpn11 block = inhibitors of human proteasome Rpn11 | 0.59% of 360,000 active | AID 588493 | O00487 | human 26S proteasome, Ub4-pepOG fluorescence polarization; 20S core pre-blocked with epoxomicin | calls only at 20 µM;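 active = inhibition at 20 µM, scaled to each plate's controls, above about 33%, limit read from the data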
CSN deneddyl inh = CSN deneddylation inhibition. Q92905. Purified CSN, SCF-Nedd8-OG deneddylation, fluorescence polarization. inhibition, % at 12.5 µM. 0.38% of 360,000 active;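 active = pattern-corrected inhibition above about 35%, with an unprinted fluorescence ratio check between 0.5 and 1.5, limit read from the data, passing the limit was not always enough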
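Schedule: reaction 90 min, room temperature / Assay system: HEK293T-derived human Csn5 enzyme / Input: Csn5 at 0.24 nM final / Measure: inhibition of Csn5 cleavage, % / Control set: substrate-only high control, full reaction low control / Technique: fluorescence polarization of the substrate / Buffer or medium: Tris/NaCl/DTT buffer, pH 7.5 / Reagent: SCFSkp2-Nedd8OG substrate at 10 nM final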
HNF4A DNA FP = change in binding of human HNF4 alpha to DNA; P41235; HNF4a-FITC DNA binding, fluorescence polarization, 1 h; activity change, % at 10 µM; 0.3% of 360,000 active; in the data active = activity change above about 30%, passing the limit was not always enough
PKA-R2B activ = activates the human PKA-R2B holoenzyme complex; P22694+P31323; PKA-R2B holoenzyme dissociation, Cy5-IP20 fluorescence polarization; R2B truncated from residue 108, S112A mutant; 0% DMSO only, 100% 113 µM cGMP; activation, % at 11.4 µM; 0.079% of 340,000 active; AID 504700;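 active = activation above a cutoff set at the mean over all compounds plus 3 SD, cut at about 18% in these data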;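 note: higher means more holoenzyme dissociation and a rise in polarization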
Target sequence (P31323 whole entry, looked up, other chains not shown, the tested form may be a part): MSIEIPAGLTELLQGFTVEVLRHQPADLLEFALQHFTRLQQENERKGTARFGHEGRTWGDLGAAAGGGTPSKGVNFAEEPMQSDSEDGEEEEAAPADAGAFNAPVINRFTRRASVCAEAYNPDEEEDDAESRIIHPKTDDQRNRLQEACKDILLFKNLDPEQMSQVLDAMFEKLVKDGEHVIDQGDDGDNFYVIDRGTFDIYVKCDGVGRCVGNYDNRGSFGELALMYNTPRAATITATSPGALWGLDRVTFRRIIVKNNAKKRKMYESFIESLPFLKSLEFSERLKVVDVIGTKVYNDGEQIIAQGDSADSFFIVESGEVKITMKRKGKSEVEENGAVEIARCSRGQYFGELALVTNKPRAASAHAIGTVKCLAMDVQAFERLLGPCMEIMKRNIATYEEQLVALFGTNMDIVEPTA
PKA-R1A activ = activates the PKA-R1A holoenzyme complex | PKA-R1A dissociation, Cy5-IP20 fluorescence polarization; scaled: DMSO 0%, 113 µM cGMP 100% | 0.083% of 340,000 active | activation, % at 11.4 µM | P00514+P68181;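 active = percent activation above the mean of all tested compounds plus 3 SD, cut at about 19% in these data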;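 note: higher means more PKAc released from R1A so a rise in polarization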
TPT1 inh confirm = TPT1 (C. albicans) inhibition, confirmation | shares compounds with TPT1 inhibitor | recombinant caTPT1, fluorescence polarization, RNase T1 coupled | inhibition, % at 5 µM | 74% of 2,400 active | AID 2149;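 active = inhibition above the primary screen limit, the mean inhibition of all tested compounds plus 3 SD, cut at about 25% in these data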
RNase T1 inh = blocks Aspergillus oryzae RNase T1, a TPT1 counter-screen | shares compounds with TPT1 inhibitor | RNase T1 cleavage, fluorescence polarization, 1536-well | inhibition, % at 5 µM | 83% of 2,400 active | AID 2153;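 active = inhibition above the solvent-only control well mean plus 3 SD, limit set per screening run, cut at about 23% in these data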;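 note: inhibitors block cleavage so intact labeled substrate keeps polarization high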
Hits are given with their value; . = inactive; / = no result given; + = active, no number.

SMILES | TPT1 inhibitor | Rpn11 block | CSN deneddyl inh | HNF4A DNA FP | PKA-R2B activ | PKA-R1A activ | TPT1 inh confirm | RNase T1 inh
CCOC(=O)C1=C(C)N=c2s/c(=C\c3cccn3C)c(=O)n2C1c1cccc(OC)c1OC (stereo unspecified) | 82 | / | 46 | 84 | . | . | 139 | 137
COc1ccc2ccccc2c1/C=N/N1C(=O)CSC1=S | 27.1 | . | . | . | . | . | . | .
CCOC(=O)c1ccc(NC(=O)CSc2nc3cccnc3n2C)cc1 | . | . | . | . | . | . | / | /
CCN(CC)c1ccc(/C=c2\sc3nnc(-c4ccccc4Cl)n3c2=O)cc1 | + | / | . | . | . | . | 175.6 | 162.8
Oc1ccccc1C1NN=C(c2ccccc2)S1 (stereo unspecified) | . | . | . | . | . | . | / | /
NC(=O)NNc1cccc(Cl)n1 | . | . | . | . | . | . | / | /
COc1ccc(/C=C2\N=C(C(C)(C)C)OC2=O)c(OC)c1 | . | . | . | . | . | . | / | /
COc1ccc(NC(=O)[C@@H]2[C@@H]3C(=O)N(C4CCCCC4)C(=O)[C@@H]3C3c4ccccc4C=CN32)cc1 (stereo partly specified) | 43 | . | . | . | . | . | 50 | 54
NS(=O)(=O)c1ccc(CCNC(=O)COc2ccc3c4c(c(=O)oc3c2)CCC4)cc1 | . | . | . | . | . | . | / | /
COc1cccc(/C=C2/CN(C)CC3=C2OC(N)=C(C#N)C3c2cccc(OC)c2)c1 (stereo unspecified) | 40 | . | . | . | . | . | 25 | 34
O=C(COC(=O)c1cc([N+](=O)[O-])ccc1NCCO)c1ccccc1 | . | . | . | . | . | . | / | /
CCOC(=O)COc1ccc(Br)cc1/C=C\c1[nH]c(=O)[nH]c(=O)c1[N+](=O)[O-] | . | . | . | . | . | . | / | /
O=C(Nc1nc(-c2ccco2)c(-c2ccco2)s1)c1cnccn1 | . | / | / | / | / | / | / | /
O=C1CC(=O)N(Cc2cccs2)C(=O)N1 | 62 | . | . | . | . | . | . | 23
O=[N+]([O-])c1ccc(N/N=C/c2cccc(O)c2O)cc1 | 51.0 | . | . | . | . | . | 59.7 | 74.2
CCOc1ccc(C2C(C#N)=C(N)SC(N)=C2C#N)c(OCC)c1 | 150.2 | / | . | . | . | . | . | 32.2
CCc1ccc(N2C(=O)Cc3c2nc(N)c(C#N)c3N)cc1 | . | . | . | . | . | . | / | /
Cc1ccc(S(=O)(=O)Nc2nc(C)c(C)s2)cc1 | . | . | . | . | . | . | / | /
O=C(COC(=O)/C=C/c1ccccc1Cl)NC1CCCC1 | / | . | . | . | . | . | / | /
Cn1c(=O)c2c(nc(NCc3ccco3)n2CC(O)CO)n(C)c1=O (stereo unspecified) | . | . | . | . | . | . | / | /
C#CCOCCOCCOCCNc1nc(N2CCN(C(=O)[C@H](CCCCN)n3cc([C@@H](N)C(C)CC)nn3)CC2)nc(N2CCN(C(=O)[C@H](CCCCN)n3cc([C@@H](N)CO)nn3)CC2)n1 (stereo partly specified) | . | / | / | / | / | / | / | /
CCN(CC)c1ccc(/C=C2/C(=O)ON=C2C)cc1 | 117 | / | . | . | . | . | 132 | 134
COc1ccc2ccccc2c1/C=N/NC(=S)NCCN1CCOCC1 | . | . | . | . | . | . | / | /
Cc1ccc(-c2nc3sc(C#N)c(N)n3c(=O)c2C#N)cc1 | 24.3 | / | . | . | . | . | 34.5 | 47.9
CCc1nc(N)c(C#N)c(-c2ccc(F)cc2)c1C | . | . | . | . | . | . | / | /
CCc1ccc(-c2cc(C(=O)Nc3c(C)n(C)n(-c4ccccc4)c3=O)c3ccccc3n2)s1 | 25.3 | . | . | . | . | . | 32.7 | 42.8
CCN1C(=O)c2cccc3c(NS(=O)(=O)c4ccc(NC(C)=O)cc4)ccc1c23 | . | . | . | . | . | . | / | /
Cc1ccc(N2C(=O)C3CCC(C)(C2=O)C3(C)C)cc1C (stereo unspecified) | . | . | . | . | . | . | / | /
O=C(NCCc1c[nH]c2ccccc12)C(=O)NCC(c1ccco1)N1CCN(c2ccccc2F)CC1 (stereo unspecified) | 50.8 | . | . | . | . | . | . | .
CCn1c(C)c(C2=CCN(S(=O)(=O)c3ccccc3)CC2)c2ccccc21 | 27.6 | . | . | . | . | . | . | 28.5
